Assay results from ChEMBL document CHEMBL5634162, “Cyclohexylalanine-Containing α-Helical Amphipathic Peptide Targets Cardiolipin, Rescuing Mitochondrial Dysfunction in Kidney Injury” (J Med Chem, 2024).
Calls of active or inactive are those of the source. The calls are words filed in the database; no cut-off is given here. Where a SMILES comes first, the peptide text is derived from it. Bridges are numbered along the chain shown (N, C = ends). Roman numbers before positions name the chains, in order. [ ]: non-standard residue; d: D form. The star is where a group is joined. 5TAMRA = CN(C)c1ccc2c(c1)Oc1cc(N(C)C)ccc1C21OC(=O)c2cc(C(=O)*)ccc21; Cha = N[C@@H](CC1CCCCC1)C(=O)O

Assays:
[1] = Drug localization in mitochondria of human HeLa cells at EC50 incubated for 3 hrs by fluorescence based assay; assay type: ADME
Mitochondria = assay: Inhibition of CCCP -induced mitochondrial ROS generation in human HeLa cells incubated for 190 mins followed by CCCP addition measured after 90 mins by MitoSOX probe based analysis; assay type: functional; settings: dose 5-20 nM
Summary of the method: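 HeLa cells seeded, stained 24 h later with MitoSOX 5 μM for 10 min, washed, HBSS, read on plate reader at 37 °C (Ex/Em 510/580 nm).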

HeLa = assay: Induction of H2O2-reduced mitochondrial membrane potential in human HeLa cells incubated for 3 hrs followed by H2O2 addition for 1 hr by fluorescence based analysis; assay type: functional, cell-based; settings: dose 10-30 nM, time 4.0 hrs
Summary of the method: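 HeLa cells given peptide 3 h then 1 mM H2O2 for 1 h; TMRE 600 nM for 15 min, washed, fluorescence read in HBSS at 37 °C (Ex/Em 525/575 nm).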

[2] = Drug localization in endosomes of human HeLa cells expressing endosome markers at 100 nM incubated for 3 hrs by GFP based analysis; assay type: ADME, subcellular; settings: 0.1 µM
Summary of the method: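 HeLa cells expressing early-endosome GFP marker (16 h) given TAMRA-labelled peptide 100 nM for 3 h plus LysoTracker 50 nM; confocal imaging with Pearson correlation.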

[3] = Drug localization in lysosomes of human HeLa cells at 100 nM incubated for 3 hrs in presence of CCCP by NAO probe based analysis; assay type: ADME, subcellular, Lysosome; settings: 0.1 µM
Summary of the method: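 HeLa cells given TAMRA-labelled peptide 100 nM for 3 h and cardiolipin stained with NAO (100 nM, 1 h), with or without 20 μM CCCP for 30 min; LysoTracker 50 nM. Confocal images, Pearson r from five independent images (63×) per condition.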

[4] = Drug localization in mitochondria of human tubular epithelial cells upto 100 nM by MitoTracker probe based assay; assay type: ADME; settings: epithelial cell, 0.1 µM
[5] = Drug localization in H2O2-damaged mitochondria of human tubular epithelial cells pretreated for 3 hrs followed by H2O2 addition measured after 30 mins by fluorescence based analysis; assay type: ADME; settings: epithelial cell, time 3.5 hrs
Epithelial cell [6] = assay: Induction of H2O2-reduced mitochondrial membrane potential in human tubular epithelial cells at 20 to 60 nM pretreated for 3 hrs followed by H2O2 addition measured after 30 mins by fluorescence based analysis; assay type: functional; settings: dose 20-60 nM
Summary of the method: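 hTECs given peptide 3 h then H2O2 1 mM for 30 min; TMRE 600 nM for 15 min, washed, HBSS, plate reader at 37 °C (Ex/Em 525/575 nm).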

Epithelial cell [7] = assay: Induction of antimycin A-reduced ATP production in human tubular epithelial cells at 10 to 20 nM incubated for 3 hrs followed by antimycin A addition by fluorescene based analysis; assay type: functional; settings: dose 10-20 nM
Epithelial cell [8] = assay: Induction of H2O2-reduced ATP production in human tubular epithelial cells at 10 to 20 nM incubated for 3 hrs followed by H2O2 measured after 1 hr by fluorescene based analysis; assay type: functional; settings: dose 10-20 nM, time 4.0 hrs
Epithelial cell [9] = assay: Reversal of H2O2-induced mitochondrial dysfunction in human tubular epithelial cells assessed as increase in OCR level measured for 40 to 60 mins by Seahorse assay; assay type: functional, cell-based; settings: dose 10-50 nM, time 40-60 min
Summary of the method: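 hTECs were exposed to H2O2 with peptide at 10 or 50 nM (n = 6 per group), then run on a Seahorse XFe96. OCR was read after sequential 2 μM oligomycin, 1 μM FCCP, and 0.5 μM rotenone/antimycin A. ECAR was read after 10 mM glucose, 1 μM oligomycin and 50 mM 2-DG. Glycolytic proton efflux rate was taken as glycoATP production rate.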

Mus musculus [10] = assay: Protection against colistin-induced nephrotoxicity in C57BL/6 mouse model assessed as reduction in blood BUN level at 1 mg/kg, ip administered once every other day measured upto 7 days; assay type: functional, organism-based; settings: time <= 7.0 day
Summary of the method: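 Male C57BL/6 mice, 7 weeks: colistin 20 mg/kg sc daily for 7 days, peptide 1 mg/kg ip every other day, n = 5 per group. BUN by autoanalyzer and creatinine by modified Jaffe reaction after 7 days; mean ± SEM.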

Mus musculus [11] = assay: Protection against colistin-induced nephrotoxicity in C57BL/6 mouse model assessed as reduction in renal fibrosis at 1 mg/kg, ip administered once every other day measured after 7 days by […] analysis; assay type: functional, organism-based; settings: time 7.0 day
Summary of the method: (§1)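 Seven-week-old male C57BL/6 mice got colistin 20 mg/kg SC daily for 7 days plus peptide 1 mg/kg intraperitoneally every other day; groups of n = 5 (control, colistin, colistin + peptide). Kidneys were taken at day 7. Cytochrome C was detected by immunohistochemistry (citrate antigen retrieval, HRP-polymer detection, hematoxylin counterstain). Sections were also stained with PAS and Masson's trichrome to score histologic damage and fibrosis.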

Mus musculus [12] = assay: Protection against colistin-induced nephrotoxicity in C57BL/6 mouse model assessed as reduction in NGAL level at 1 mg/kg, ip administered once every other day measured after 7 days by IHC analysis; assay type: functional, organism-based; settings: time 7.0 day
Summary of the method: (§2)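 Male C57BL/6 mice, 7 weeks: colistin 20 mg/kg sc daily for 7 days, peptide 1 mg/kg ip once every other day, n = 5 per group. Day-7 kidney sections, citrate antigen retrieval, immunohistochemistry with HRP polymer secondary and hematoxylin counterstain; PAS and Masson's trichrome for damage.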

Mus musculus [13] = assay: Protection against colistin-induced nephrotoxicity in C57BL/6 mouse model assessed as reduction in 8-OHdG level at 1 mg/kg, ip administered once every other day measured after 7 days by IHC analysis; assay type: functional, organism-based; settings: time 7.0 day; summary of the method: as §2
Mus musculus [14] = assay: Protection against colistin-induced nephrotoxicity in C57BL/6 mouse model assessed as reduction in cyt C level at 1 mg/kg, ip administered once every other day measured after 7 days by IHC analysis; assay type: functional, organism-based; settings: time 7.0 day; summary of the method: as §1
Epithelial cell [15] = assay: Reversal of H2O2-induced p16 mRNA level in human tubular epithelial cells at 10 to 100 nM by qPCR analysis; assay type: functional, cell-based; settings: dose 10-100 nM
Epithelial cell [16] = assay: Reversal of H2O2-induced p21 mRNA level in human tubular epithelial cells at 10 to 100 nM by qPCR analysis; assay type: functional, cell-based; settings: dose 10-100 nM
Mus musculus [17] = assay: Protection against […] C57BL/6 mouse model assessed as reduction in inflammatory cell infiltration at 1 mg/kg, ip administered thrice a week prior to induction of bilateral ischemia-reperfusion injury measured after 6 days by IHC analysis; assay type: functional, organism-based; settings: time 6.0 day
Mus musculus [18] = assay: Protection against […] C57BL/6 mouse model assessed as decrease in NGAL level at 1 mg/kg, ip administered thrice a week prior to induction of bilateral ischemia-reperfusion injury measured after 6 days by IHC analysis; assay type: functional, organism-based; settings: time 6.0 day
Mus musculus [19] = assay: Protection against […] C57BL/6 mouse model assessed as increase in IL-10 mRNA level at 1 mg/kg, ip administered thrice a week prior to induction of bilateral ischemia-reperfusion injury measured after 6 days by qPCR analysis; assay type: functional, organism-based; settings: time 6.0 day
Mus musculus [20] = assay: Protection against […] C57BL/6 mouse model assessed as increase in ATP6 mRNA level at 1 mg/kg, ip administered thrice a week prior to induction of bilateral ischemia-reperfusion injury measured after 6 days by qPCR analysis; assay type: functional, organism-based; settings: time 6.0 day
Mus musculus [21] = assay: Protection against […] C57BL/6 mouse model assessed as decrease in serum creatinine level at 1 mg/kg, ip measured after 23 hrs; assay type: functional, organism-based

## CC(=O)N[C@@H](CC1CCCCC1)C(=O)N[C@H]1CSSC[C@@H](C(=O)N[C@@H](CCCNC(=N)N)C(N)=O)NC(=O)[C@H](CC2CCCCC2)NC(=O)[C@H](CCCNC(=N)N)NC(=O)[C@H](CCCNC(=N)N)NC(=O)[C@H](CC2CCCCC2)NC(=O)[C@H](CC(C)C)NC(=O)[C@H](CCCNC(=N)N)NC(=O)[C@@H](NC(=O)[C@H](CC2CCCCC2)NC(=O)c2ccc3c(c2)C(=O)OC32c3ccc(N(C)C)cc3Oc3cc(N(C)C)ccc32)CSSC[C@@H](C(=O)N[C@@H](CCCNC(=N)N)C(N)=O)NC(=O)[C@H](CC2CCCCC2)NC(=O)[C@H](CCCNC(=N)N)NC(=O)[C@H](CCCNC(=N)N)NC(=O)[C@H](CC2CCCCC2)NC(=O)[C@H](CC(C)C)NC(=O)[C@H](CCCNC(=N)N)NC1=O (I: Ac-[Cha]CRL[Cha]RR[Cha]CR-NH2 / II: 5TAMRA-[Cha]CRL[Cha]RR[Cha]CR-NH2; disulfide I:2-II:9, I:9-II:2)
[1]
  Drug uptake: 53%
Mitochondria
  inhibition: Dose-Dependent Effect
HeLa
  Activity: Dose-Dependent Effect
[2]
  Drug uptake: Not Active
[3]
  Drug uptake: Active
[4]
  Drug uptake: Active
[5]
  Drug uptake: Active
Epithelial cell [6]
  Activity: Active
Epithelial cell [7]
  Activity: Active
Epithelial cell [8]
  Activity: Active
Epithelial cell [9]
  Activity: Dose-Dependent Effect
Mus musculus [10]
  Activity: Active
Mus musculus [11]
  Activity: Active
Mus musculus [12]
  Activity: Active
Mus musculus [13]
  Activity: Active
Mus musculus [14]
  Activity: Active
Epithelial cell [15]
  Activity: Active
Epithelial cell [16]
  Activity: Active
Mus musculus [17]
  Activity: Active
Mus musculus [18]
  Activity: Active
Mus musculus [19]
  Activity: Active
Mus musculus [20]
  Activity: Active
Mus musculus [21]
  Activity: Active
